Blank lines part the entries; values can stand above or below the compound they belong to.
Experiments:
[1] = biological target: T1, Acyl-homoserine-lactone synthase (Pseudomonas aeruginosa (strain ATCC 15692 / PAO1 / 1C / PRS 101 / LMG12228)) (UniProt P33883); test: Modulation of Pseudomonas aeruginosa lacZ-fused lasI expressed in Escherichia coli DH5alpha co-expressing pBAD-lasR at 0.002 mM after 3 hrs by beta-galactosidase assay relative to control
T1 sequence (whole entry): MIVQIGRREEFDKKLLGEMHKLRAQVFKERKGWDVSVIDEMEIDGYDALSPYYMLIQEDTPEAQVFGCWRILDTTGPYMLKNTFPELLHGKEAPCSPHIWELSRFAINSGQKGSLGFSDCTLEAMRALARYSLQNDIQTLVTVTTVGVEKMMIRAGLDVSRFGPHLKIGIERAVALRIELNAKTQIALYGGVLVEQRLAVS
In short: (§1)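 E. coli DH5α carrying pSC11 (PlasI-lacZ translational fusion) and pJN105L (PBAD-lasR) was grown overnight in LB with ampicillin (100 μg/ml) and gentamicin (15 μg/ml), then diluted to OD600 0.150. Arabinose (0.2% w/v), 3-oxo-C12-AHL (2 μM) and test compound or DMSO were added. Cultures were shaken 3 h at 37 °C. β-Galactosidase activity was read in Miller units and expressed as % of the solvent sample. Triplicates per biological replicate, repeated at least twice; paired two-tailed t-test.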

[2] = biological target: T2, Transcriptional activator protein LasR (Pseudomonas aeruginosa (strain ATCC 15692 / PAO1 / 1C / PRS 101 / LMG12228), UniProt P25084); test: Inhibition of Pseudomonas aeruginosa LasR
T2 sequence (P25084 whole entry): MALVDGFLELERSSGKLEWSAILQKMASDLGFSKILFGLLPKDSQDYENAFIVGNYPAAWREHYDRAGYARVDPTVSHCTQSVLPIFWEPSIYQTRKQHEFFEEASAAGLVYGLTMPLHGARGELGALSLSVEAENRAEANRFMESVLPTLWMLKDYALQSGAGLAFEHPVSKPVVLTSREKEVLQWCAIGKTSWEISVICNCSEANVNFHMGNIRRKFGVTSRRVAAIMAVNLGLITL

[3] = biological target: 3-(3-hydroxydecanoyloxy)decanoate synthase (Pseudomonas aeruginosa (strain ATCC 15692 / PAO1 / 1C / PRS 101 / LMG12228)) (UniProt Q51559); test: Modulation of Pseudomonas aeruginosa lacZ-fused rhlA expressed in Escherichia coli DH5alpha co-expressing Ptac-rhlR assessed as C4-AHL-induced effect at 1.16 mM after 4 hrs by beta-galactosidase assay relative to control
In short: (§2)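 E. coli DH5α carrying pECP61.5 (Ptac-rhlR, PrhlA-lacZ), grown overnight in LB with ampicillin 100 μg/ml and diluted to OD600 0.150. At OD600 1.0, 1 mM IPTG, 2 μM C4-HSL and compound or DMSO were added. Cultures were shaken 4 h at 37 °C, then β-galactosidase was read in Miller units. Activity is % of solvent sample, from triplicates per biological replicate, with at least two repeats.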

[4] = biological target: 3-(3-hydroxydecanoyloxy)decanoate synthase (Pseudomonas aeruginosa (strain ATCC 15692 / PAO1 / 1C / PRS 101 / LMG12228)) (UniProt Q51559); test: Modulation of Pseudomonas aeruginosa lacZ-fused rhlA expressed in Escherichia coli DH5alpha co-expressing Ptac-rhlR assessed as C4-AHL-induced effect at 0.87 mM after 4 hrs by beta-galactosidase assay relative to control; in short: as §2
[5] = biological target: T1, Acyl-homoserine-lactone synthase (Pseudomonas aeruginosa (strain ATCC 15692 / PAO1 / 1C / PRS 101 / LMG12228)); test: Modulation of Pseudomonas aeruginosa lacZ-fused lasI expressed in Escherichia coli DH5alpha co-expressing pBAD-lasR assessed as 3-oxo-C12-AHL-induced effect at 0.29 mM after 3 hrs by beta-galactosidase assay relative to control; in short: as §1
[6] = biological target: T1, Acyl-homoserine-lactone synthase (Pseudomonas aeruginosa (strain ATCC 15692 / PAO1 / 1C / PRS 101 / LMG12228)); test: Modulation of Pseudomonas aeruginosa lacZ-fused lasI expressed in Escherichia coli DH5alpha co-expressing pBAD-lasR assessed as 3-oxo-C12-AHL-induced effect at 0.87 mM after 3 hrs by beta-galactosidase assay relative to control; in short: as §1
[7] = biological target: T1, Acyl-homoserine-lactone synthase (Pseudomonas aeruginosa (strain ATCC 15692 / PAO1 / 1C / PRS 101 / LMG12228)); test: Modulation of Pseudomonas aeruginosa lacZ-fused lasI expressed in Escherichia coli DH5alpha co-expressing pBAD-lasR assessed as 3-oxo-C12-AHL-induced effect at 1.16 mM after 3 hrs by beta-galactosidase assay relative to control; in short: as §1
[8] = biological target: 3-(3-hydroxydecanoyloxy)decanoate synthase (Pseudomonas aeruginosa (strain ATCC 15692 / PAO1 / 1C / PRS 101 / LMG12228)) (UniProt Q51559); test: Modulation of Pseudomonas aeruginosa lacZ-fused rhlA expressed in Escherichia coli DH5alpha co-expressing Ptac-rhlR assessed as C4-AHL-induced effect at 0.58 mM after 4 hrs by beta-galactosidase assay relative to control; in short: as §2
[9] = biological target: 3-(3-hydroxydecanoyloxy)decanoate synthase (Pseudomonas aeruginosa (strain ATCC 15692 / PAO1 / 1C / PRS 101 / LMG12228)) (UniProt Q51559); test: Modulation of Pseudomonas aeruginosa lacZ-fused rhlA expressed in Escherichia coli DH5alpha co-expressing Ptac-rhlR assessed as C4-AHL-induced effect at 0.29 mM after 4 hrs by beta-galactosidase assay relative to control
In short: (§3)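 rhl reporter: E. coli DH5α carrying pECP61.5 (Ptac-rhlR, PrhlA-lacZ) was grown overnight in LB with ampicillin (100 μg/ml) only, then diluted to OD600 0.150. It was induced with 1 mM IPTG, and 2 μM C4-HSL plus compound or DMSO were added at OD600 1.0. Cultures were shaken 4 h at 37 °C. β-Galactosidase activity was read in Miller units as % of the solvent sample. Triplicates per biological replicate, at least two repeats; paired two-tailed t-test.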

[10] = biological target: T1, Acyl-homoserine-lactone synthase (Pseudomonas aeruginosa (strain ATCC 15692 / PAO1 / 1C / PRS 101 / LMG12228)); test: Modulation of Pseudomonas aeruginosa lacZ-fused lasI expressed in Escherichia coli DH5alpha co-expressing pBAD-lasR assessed as 3-oxo-C12-AHL-induced effect at 0.58 mM after 3 hrs by beta-galactosidase assay relative to control; in short: as §1
[11] = biological target: T1, Acyl-homoserine-lactone synthase (Pseudomonas aeruginosa (strain ATCC 15692 / PAO1 / 1C / PRS 101 / LMG12228)); test: Modulation of Pseudomonas aeruginosa lacZ-fused lasI expressed in Escherichia coli DH5alpha co-expressing pBAD-lasR assessed as 3-oxo-C12-AHL-induced effect at 0.69 mM after 3 hrs by beta-galactosidase assay relative to control; in short: as §1
[12] = biological target: T1, Acyl-homoserine-lactone synthase (Pseudomonas aeruginosa (strain ATCC 15692 / PAO1 / 1C / PRS 101 / LMG12228)); test: Modulation of Pseudomonas aeruginosa lacZ-fused lasI expressed in Escherichia coli DH5alpha co-expressing pBAD-lasR assessed as 3-oxo-C12-AHL-induced effect at 0.34 mM after 3 hrs by beta-galactosidase assay relative to control; in short: as §1
[13] = biological target: T1, Acyl-homoserine-lactone synthase (Pseudomonas aeruginosa (strain ATCC 15692 / PAO1 / 1C / PRS 101 / LMG12228)); test: Modulation of Pseudomonas aeruginosa lacZ-fused lasI expressed in Escherichia coli DH5alpha co-expressing pBAD-lasR assessed as 3-oxo-C12-AHL-induced effect at 0.52 mM after 3 hrs by beta-galactosidase assay relative to control; in short: as §1
[14] = biological target: 3-(3-hydroxydecanoyloxy)decanoate synthase (Pseudomonas aeruginosa (strain ATCC 15692 / PAO1 / 1C / PRS 101 / LMG12228)) (UniProt Q51559); test: Modulation of Pseudomonas aeruginosa lacZ-fused rhlA expressed in Escherichia coli DH5alpha co-expressing Ptac-rhlR assessed as C4-AHL-induced effect at 0.34 mM after 4 hrs by beta-galactosidase assay relative to control; in short: as §3
[15] = biological target: 3-(3-hydroxydecanoyloxy)decanoate synthase (Pseudomonas aeruginosa (strain ATCC 15692 / PAO1 / 1C / PRS 101 / LMG12228)) (UniProt Q51559); test: Modulation of Pseudomonas aeruginosa lacZ-fused rhlA expressed in Escherichia coli DH5alpha co-expressing Ptac-rhlR assessed as C4-AHL-induced effect at 0.17 mM after 4 hrs by beta-galactosidase assay relative to control; in short: as §3
[16] = biological target: T1, Acyl-homoserine-lactone synthase (Pseudomonas aeruginosa (strain ATCC 15692 / PAO1 / 1C / PRS 101 / LMG12228)); test: Modulation of Pseudomonas aeruginosa lacZ-fused lasI expressed in Escherichia coli DH5alpha co-expressing pBAD-lasR assessed as 3-oxo-C12-AHL-induced effect at 0.17 mM after 3 hrs by beta-galactosidase assay relative to control; in short: as §1
[17] = biological target: 3-(3-hydroxydecanoyloxy)decanoate synthase (Pseudomonas aeruginosa (strain ATCC 15692 / PAO1 / 1C / PRS 101 / LMG12228)) (UniProt Q51559); test: Modulation of Pseudomonas aeruginosa lacZ-fused rhlA expressed in Escherichia coli DH5alpha co-expressing Ptac-rhlR assessed as C4-AHL-induced effect at 0.69 mM after 4 hrs by beta-galactosidase assay relative to control; in short: as §2
[18] = biological target: 3-(3-hydroxydecanoyloxy)decanoate synthase (Pseudomonas aeruginosa (strain ATCC 15692 / PAO1 / 1C / PRS 101 / LMG12228)) (UniProt Q51559); test: Modulation of Pseudomonas aeruginosa lacZ-fused rhlA expressed in Escherichia coli DH5alpha co-expressing Ptac-rhlR assessed as C4-AHL-induced effect at 0.52 mM after 4 hrs by beta-galactosidase assay relative to control; in short: as §3

Activity [1]: 100%
SMILES: CCCCCCCCCC(=O)CC(=O)N[C@H]1CCOC1=O

IC50 [2]: 10 µM
SMILES: CCCCCCCCCC(=O)CC(=O)NC1CCCCC1=O (centres undefined)

Activity [3]: 108%
Activity [4]: 104%
Activity [5]: 90%
Activity [6]: 51%
Activity [7]: 43%
Activity [8]: 118%
Activity [9]: 104%
Activity [10]: 72%
SMILES: CCCSC[C@@H]1CCC(=O)N1

Activity [11]: 53%
Activity [12]: 78%
Activity [13]: 71%
Activity [14]: 127%
Activity [15]: 98%
Activity [16]: 78%
Activity [17]: 121%
Activity [18]: 116%
SMILES: CCCCCCCCCSC[C@H]1NC(O)[C@H](O)[C@@H]1O (mixture of isomers)

SMILES: O=C(Cc1cccc([N+](=O)[O-])c1)N[C@H]1CCOC1=O
IC50 [2]: 0.61 µM
